Test results published in ChEMBL document CHEMBL1135498, “Pyrazole urea-based inhibitors of p38 MAP kinase: from lead compound to clinical candidate” (J Med Chem, 2002).
One block for each molecule: values may come before it. Activity calls are given as the source filed them. The calls are words filed in the database; no cut-off is given here.

Tests used:
[1] = Plasma level of compound was measured after 90 min post dose in mouse.; format: ADME, organism-based; details: read-out: Plasma level
In short: (§1)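 Female Balb/c mice (~20 g) received compound or vehicle orally in cremophor about 30 min before an i.v. challenge of E. coli 0111:B4 LPS (1.0 μg/mouse) plus D-gal (50 mg/kg) in pyrogen-free saline. One hour after challenge, the mice were bled by cardiac puncture. Serum TNF-α was measured by ELISA in duplicate, and compound levels by HPLC.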

[2] = system: Mus musculus; assay: In vivo inhibition of LPS-stimulated TNF-alpha in mouse at 100 mg/kg peroral dose; format: functional; details: route oral
In short: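 Female Balb/c mice (~20 g) dosed orally in cremophor ~30 min before iv LPS (E. coli 0111:B4, 1.0 μg/mouse) plus D-gal (50 mg/kg) in pyrogen-free saline. Blood taken by cardiac puncture 1 h after challenge; serum TNF-α by ELISA in duplicate; serum compound levels by HPLC.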

[3] = target: MAP kinase p38 (Homo sapiens, UniProt O15264+Q15759+Q16539+P53778); assay: Binding affinity against human Mitogen-activated protein kinase p38; format: protein assay
In short: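 Inhibitor at two concentrations (typically 1 and 0.1 μM, verified by HPLC); 60 min room temperature; excitation 332 nm, emission 420 nm. Duplicates; all points fit to equilibrium binding equation for Kd.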

[4] = Plasma clearance was measured after intravenous dosing at 1 mg/kg in male cynomolgus monkey (70% PEG400); format: ADME, organism-based, Macaca fascicularis; design: dose 1 mg/kg, route intravenous
[5] = Maximum time (Tmax) was measured after oral dosing at 10 mg/kg in male cynomolgus monkey (100% PEG400); format: ADME, organism-based, Macaca fascicularis; design: dose 10 mg/kg, route oral; details: in vivo
[6] = Vss was measured after intravenous dosing at 1 mg/kg in female BALB/c mice(70% PEG400); format: ADME, organism-based; design: dose 1 mg/kg, route intravenous; details: mouse, in vivo, read-out: Vss
[7] = Plasma clearance (CL) was measured after intravenous dosing at 1 mg/kg in female BALB/c mice(70% PEG400); format: ADME, organism-based; design: dose 1 mg/kg, route intravenous; details: mouse
[8] = Half-life was measured after intravenous dosing at 1 mg/kg in male cynomolgus monkey (70% PEG400); format: ADME, organism-based, Macaca fascicularis; design: dose 1 mg/kg, route intravenous; details: in vivo
[9] = Selectivity against Protein kinase C alpha, Protein kinase C beta, Protein kinase C gamma
[10] = target: Receptor tyrosine-protein kinase erbB-2 (Homo sapiens, UniProt P04626); assay: Selectivity against HER2 kinase
Sequence of Receptor tyrosine-protein kinase erbB-2 (P04626 whole entry): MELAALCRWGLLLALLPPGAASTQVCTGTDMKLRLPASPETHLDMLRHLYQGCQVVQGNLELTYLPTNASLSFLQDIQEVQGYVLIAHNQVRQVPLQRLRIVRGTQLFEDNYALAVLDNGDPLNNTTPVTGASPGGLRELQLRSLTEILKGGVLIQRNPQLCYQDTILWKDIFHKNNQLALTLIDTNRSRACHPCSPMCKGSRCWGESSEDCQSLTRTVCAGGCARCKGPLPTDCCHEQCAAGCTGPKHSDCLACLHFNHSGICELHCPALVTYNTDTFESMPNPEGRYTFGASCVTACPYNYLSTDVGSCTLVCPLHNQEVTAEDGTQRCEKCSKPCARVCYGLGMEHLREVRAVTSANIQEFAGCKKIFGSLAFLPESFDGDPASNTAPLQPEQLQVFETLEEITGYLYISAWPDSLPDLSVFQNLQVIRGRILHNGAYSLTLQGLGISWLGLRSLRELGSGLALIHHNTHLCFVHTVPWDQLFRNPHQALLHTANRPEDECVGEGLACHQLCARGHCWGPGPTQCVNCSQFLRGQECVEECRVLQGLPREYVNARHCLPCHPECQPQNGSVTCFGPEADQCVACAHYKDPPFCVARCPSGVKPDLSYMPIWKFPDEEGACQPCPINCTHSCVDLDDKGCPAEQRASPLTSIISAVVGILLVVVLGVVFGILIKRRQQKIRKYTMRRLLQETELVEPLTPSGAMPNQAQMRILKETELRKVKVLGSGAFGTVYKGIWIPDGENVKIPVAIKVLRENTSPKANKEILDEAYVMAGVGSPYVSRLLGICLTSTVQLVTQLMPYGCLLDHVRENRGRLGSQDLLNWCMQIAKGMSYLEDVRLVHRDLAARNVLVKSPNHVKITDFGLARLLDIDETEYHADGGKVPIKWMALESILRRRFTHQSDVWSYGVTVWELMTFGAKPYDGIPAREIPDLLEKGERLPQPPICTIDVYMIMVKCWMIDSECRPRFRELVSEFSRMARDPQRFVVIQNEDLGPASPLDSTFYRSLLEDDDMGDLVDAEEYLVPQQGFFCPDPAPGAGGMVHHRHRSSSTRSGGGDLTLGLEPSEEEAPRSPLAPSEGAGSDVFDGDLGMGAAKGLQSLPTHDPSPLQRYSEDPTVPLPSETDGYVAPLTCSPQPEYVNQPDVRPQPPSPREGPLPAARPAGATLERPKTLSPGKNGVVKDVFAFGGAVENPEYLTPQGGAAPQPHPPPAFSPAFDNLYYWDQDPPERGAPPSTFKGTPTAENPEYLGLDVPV

[11] = Maximum conc. (Cmax) was measured after oral dosing at 10 mg/kg in male cynomolgus monkey (100% PEG400); format: ADME, organism-based, Macaca fascicularis; design: dose 10 mg/kg, route oral; details: in vivo
[12] = Bioavailability was measured after oral dosing at 10 mg/kg in female BALB/c mice(100% PEG400); format: ADME, organism-based; details: mouse, in vivo, read-out: Bioavailabiility
[13] = Bioavailability was measured after oral dosing at 10 mg/kg in male cynomolgus monkey (100% PEG400); format: ADME, organism-based, Macaca fascicularis; details: in vivo, read-out: Bioavailabiility
[14] = Vss was measured after intravenous dosing at 1 mg/kg in male cynomolgus monkey (70% PEG400); format: ADME, organism-based, Macaca fascicularis; design: dose 1 mg/kg, route intravenous; details: in vivo, read-out: Vss
[15] = target: cAMP-dependent protein kinase (PKA) (Homo sapiens, UniProt P22694+P17612+P22612); assay: Selectivity against Protein kinase A (PKA); format: protein assay
[16] = Maximum time (Tmax) was measured after oral dosing at 10 mg/kg in female BALB/c mice(100% PEG400); format: ADME, organism-based; design: dose 10 mg/kg, route oral; details: mouse, in vivo
[17] = Maximum plasma conc. was measured after oral dosing at 10 mg/kg in female BALB/c mice(100% PEG400); format: ADME, organism-based; design: dose 10 mg/kg, route oral; details: mouse
[18] = Half life was measured after intravenous dosing at 1 mg/kg in female BALB/c mice(70% PEG400); format: ADME, organism-based; design: dose 1 mg/kg, route intravenous; details: mouse, in vivo
[19] = system: Mus musculus; assay: In vivo inhibition of LPS-stimulated TNF-alpha in mouse at 100 mg/kg peroral dose; NS = Not significant.; format: functional, organism-based; design: dose 100 mg/kg; in short: as §1
[20] = Plasma level of compound was measured after 90 min post dose in mouse; format: ADME, organism-based; details: read-out: Plasma level; in short: as §1

- Kd [3]: 0.001 µM
Structure (SMILES): Cc1ccc(-n2nc(C(C)(C)C)cc2NC(=O)Nc2cccc3ccccc23)cc1

- concentration at 1.5 h [1]: 100 ng/mL
Structure (SMILES): CC(C)(C)c1cc(NC(=O)Nc2ccccc2)n(-c2ccccc2)n1
- NS [19]: inactive

More lines, now with the values behind:

Structure (SMILES): Cc1ccc(-n2nc(C(C)(C)C)cc2NC(=O)Nc2ccccc2F)cc1
- concentration at 1.5 h [1]: 51000 ng/mL
- inhibition in vivo at 100 mg/kg [2]: 90%

Structure (SMILES): Cc1ccc(-n2nc(C(C)(C)C)cc2NC(=O)Nc2ccc(OCCN3CCOCC3)c3ccccc23)cc1 [DORAMAPIMOD]
- clearance [4]: 14.4 mL/min/kg
- Tmax [5]: 3 h
- Vd [6]: 0.07 L/kg
- clearance [7]: 0.33 mL/min/kg
- half-life [8]: 1.6 h
- IC50 [9]: > 20 µM
- IC50 [10]: > 20 µM
- Cmax [11]: 1700 ng/mL
- bioavailability [12]: 23%
- bioavailability [13]: 80%
- Vd [14]: 1.9 L/kg
- IC50 [15]: > 20 µM
- Tmax [16]: 1 h
- Cmax [17]: 27000 ng/mL
- half-life [18]: 2.6 h

Structure (SMILES): Cc1ccc(-n2nc(C(C)(C)C)cc2NC(=O)Nc2ccccc2)cc1
- inhibition in vivo at 100 mg/kg [2]: 67%
- concentration at 1.5 h [20]: 11000 ng/mL
